The campaign covered roughly 310,000 compounds. About 2,800 (0.9%) were called active. The sample holds actives, similar compounds and a random draw of the others, so the mix is not that of the screen.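 The calls were made as follows: active = B-score of the integrated calcium signal more than 4 SD below the library mean, with starting fluorescence not abnormally high; inactive = the rest.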

The assay in a line: enhancers of RGS4 function in calcium signaling – cell-based, HEK293 M3R inducible RGS4, calcium flux, primary screen (AID 463111).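 As to B-score: negative B-score means reduced calcium response which marks RGS4 activation or potentiation.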 The following applies: HEK293 M3R/inducible RGS4, carbachol calcium flux Fluo4, at 10 µM; stronger effect = lower value. Summed up: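 Material: M3R-expressing HEK293 line, RGS4 induced by doxycycline | Schedule: Overnight RGS4 induction, 30 min dye load 37 °C, 20 min compound RT | Measured by: Fluo4 fluorescence kinetic imaging of calcium | Read-out: Integrated calcium ratio converted to B score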
On the technique in general: Calcium assays in cells follow changes in intracellular calcium, usually with a dye or a luminescent sensor.
Consider `CN1CCC(OC(=O)COc2ccc(Cl)cc2Cl)CC1`, for which the B-score is -7.11 (active).

Consider `CCN1C(=O)[C@H]2[C@@H](c3ccc(C)cc3)N3C(=O)N(c4cccc(Br)c4)C(=O)[C@@]3(CC)[C@H]2C1=O`, for which the B-score entry was “inactive”.

Regarding `CC1(C)Cc2c(sc3nc4n(c(=N)c23)CCCCC4)CO1`, the B-score result is “inactive”.

For `CC(C)(C)c1ccc(C(=O)N2CCN(CCNC(=O)C(=O)Nc3ccc(F)cc3)CC2)cc1`, the B-score result was “inactive”.

Consider `CNC(=O)c1ccsc1NC(=O)c1ccc(S(=O)(=O)N2CCOCC2)cc1`, for which the B-score entry was “inactive”.

On to `O=C(c1ccccc1Oc1ccccc1)N1CCN(c2ccc(F)cc2)CC1`, for which the B-score entry is “inactive”.

On to `COc1ccc(CNC(=O)C(c2ccc(O)cc2)N(Cc2ccco2)C(=O)c2snc(C(N)=O)c2N)cc1` (centres undefined), for which the B-score entry is “inactive”.

Turning to `CC(C)c1nnc(NC(=O)COC(=O)/C=C/c2ccc([N+](=O)[O-])cc2)s1`, the B-score entry was “inactive”.

Regarding `CC(=O)N1CCN(S(=O)(=O)c2c(F)cc(F)c(Cl)c2F)CC1`, the B-score result was “inactive”.

In the case of `CN(C)C(CNC(=O)c1cccc(S(=O)(=O)Nc2ccc(Br)cc2)c1)c1ccco1` (centres undefined), the B-score entry is “inactive”.

In the case of `Cc1cccc(C)c1NC(=O)CNC(=O)c1c(C)nn(-c2ccccc2)c1C`, the B-score result was “inactive”.

On to `FC(F)(F)C1CCCN(c2nsc3ccccc23)C1` (centres undefined), for which the B-score result was “inactive”.

For `CCc1ccc(C(=O)NC(=S)Nc2ccccc2N2CCOCC2)cc1`, the B-score entry is “inactive”.

With `CNC(=O)c1[nH]cnc1C(=O)N[C@@H](CC(C)C)C(=O)OCc1ccccc1`, the B-score result was “inactive”.

Consider `O=C(NCc1ccccc1)[C@H]1C[C@@H]1[C@H](NP(=O)(c1ccccc1)c1ccccc1)c1ccccc1`, for which the B-score entry is “inactive”.

Consider `CCC(NC(=O)c1ccccc1NC(=O)c1ccccc1)C(=O)NNC(=O)CSc1nc2ccccc2o1` (centres undefined), for which the B-score result was “inactive”.

Regarding `C/C=C(\C)C(=O)N1CC2(CC(c3cccc(NC(=O)CCCCC)c3)=NO2)C[C@@H]1C(N)=O` (some centres undefined), the B-score result is “inactive”.

For the compound `CCCN(c1ccc(C)cc1)c1nc(=O)c2cccnc2s1`, the B-score result was “inactive”.

On to `Cn1nccc1NC(=O)CC(CC(=O)O)c1ccccc1` (centres undefined), for which the B-score result is “inactive”.

`CCC(C)c1ccc(NC(=S)NCc2ccccn2)cc1` (centres undefined): the B-score entry was “inactive”.

As to `CCN(Cc1ccncc1)C(=O)CCc1ccccc1`, the B-score entry was “inactive”.

As for `CC(C)Cn1c(CCC(=O)O)ccc1-c1cccs1`, the B-score was -7.21 (active).

Consider `CCCCN1C(=O)/C(=C2/Sc3ccc(Cl)cc3N2CC)SC1=S`, for which the B-score result was “inactive”.

`O=S(=O)(c1ccc(Br)cc1)N1CCC(c2nc3ccccc3[nH]2)CC1`: the B-score entry was “inactive”.

Take `Cc1cc(C)cc(C(=O)N(CCc2ccccc2)C2=CC3CCC(C2)N3C)c1` (centres undefined): the B-score entry is “inactive”.

As for `O=C(Nc1cccn(Cc2c(Cl)cccc2Cl)c1=O)c1ccc(Cl)cc1`, the B-score entry was “inactive”.

For `COc1ccccc1-c1cc(C(=O)N2CCCCC2)no1`, the B-score entry was “inactive”.

Take `CCCCOc1ccc(CSC(=N)N)cc1[N+](=O)[O-]`: the B-score is -7.06 (active).

`CC(NC(=O)c1ccccc1SCC(=O)N1CCCC1)c1ccccc1` (centres undefined): the B-score result was “inactive”.

With `COC(=O)c1ccc(C2C3=C(Nc4nnnn42)c2ccccc2OC3)cc1` (centres undefined), the B-score result is “inactive”.

For `CCOc1ccc(NC(=O)CN(C)CC(=O)NC(C)c2ccccc2)cc1OCC` (centres undefined), the B-score entry was “inactive”.

For the compound `COc1cc(/C=C(\C#N)c2nc3ccccc3[nH]2)ccc1O`, the B-score was -8.51 (active).

Take `Cc1ccc(OC(=O)c2ccccc2C(=O)OCC(F)(F)C(F)F)cc1`: the B-score entry is “inactive”.

As for `Cc1ccc(C(C)(C)C)c(OCCCCN2CCCC2)c1`, the B-score entry is “inactive”.

With `O=C(Nc1cc2c3c(c1)C1CCCC1CN3CC1CCCC21)c1ccc([N+](=O)[O-])cc1` (centres undefined), the B-score was -8.07 (active).

For `CC(NS(=O)(=O)c1ccc(OCC(=O)N2CCCC2)cc1)c1ccccc1` (centres undefined), the B-score result is “inactive”.

On to `CCc1ccccc1NC(=O)[C@@H]1CCC(=O)N1C1OC(=O)c2c1ccc(OC)c2OC` (some centres undefined), for which the B-score was -8.3 (active).

`COc1ccc(C2c3ccc(O)cc3Oc3ncn(CCCO)c(=N)c32)cc1OC` (centres undefined): the B-score result is “inactive”.

Take `CC(C)C(c1nnnn1C1CCCCC1)N1CCN(C(=O)c2ccco2)CC1` (centres undefined): the B-score result is “inactive”.

In the case of `Nc1nnc(SCC(=O)NC2CCCc3ccccc32)s1` (centres undefined), the B-score result is “inactive”.

For `CCCCCCOc1ccc(OC(=O)c2cccnc2)cc1`, the B-score result was “inactive”.

With `CN(C)c1ccc2c(=O)[nH][nH]c(=O)c2c1`, the B-score entry is “inactive”.

Regarding `O=C(COc1ccc(Cl)cc1[N+](=O)[O-])N1CCCCC1`, the B-score result is “inactive”.

For the compound `CCOC(=O)c1c(NC(=O)Cn2nc(C(F)(F)F)cc2C)sc2c1CCC2`, the B-score entry was “inactive”.

Consider `COc1ccc(OCc2cc(C(=O)N3CCCC3)no2)c2ccccc12`, for which the B-score is -7 (active).

As for `CC1(c2ccc3ccccc3c2)NC(=O)N(CC(N)=O)C1=O` (centres undefined), the B-score result was “inactive”.

Regarding `CN(C)C(=O)c1nc2ccc(Cl)cn2c1CNCc1cccc(OC(F)(F)F)c1`, the B-score result is “inactive”.

On to `CCN1CCN(c2ccc([N+](=O)[O-])cc2C(=O)c2ccc(Cl)cc2)CC1`, for which the B-score is -7.47 (active).

On to `COC(=O)c1cccc(N(CC(=O)NCC2CCCO2)C(=O)CCC(=O)Nc2cc(C)on2)c1` (centres undefined), for which the B-score entry is “inactive”.

In the case of `COc1ccc(CN2CC[C@H]3C=CC[C@@H](C(=O)N4CCOCC4)[C@H]3C2=O)cc1OC`, the B-score entry is “inactive”.

As for `CCCC(=O)NC(Nc1ccccc1OC)C(Cl)(Cl)Cl` (centres undefined), the B-score result is “inactive”.

As for `O=C(NCCCCc1ccccc1)C1CC(c2ccc([N+](=O)[O-])cc2)=NO1` (centres undefined), the B-score result was “inactive”.

In the case of `N=c1c2c3c(sc2ncn1N)CCCCC3`, the B-score entry was “inactive”.

`Cc1[nH]n(-c2cccc(Cl)c2)c(=O)c1/C=N/n1c(C)nc2ccccc2c1=O`: the B-score entry was “inactive”.

For the compound `O=C1Nc2ccc(Br)cc2/C1=N/N=C/C1=C(N2CCOCC2)C(=C\c2ccccc2)/CC1`, the B-score entry was “inactive”.

For `CC(C)c1ccc(/C=C2\NC(=O)NC2=O)cc1`, the B-score was -8.02 (active).

`COc1ccc(C(=O)Oc2ccc(-c3nnco3)cc2)cc1S(=O)(=O)N1CCOCC1`: the B-score entry was “inactive”.

`O=C1/C(=C\c2ccsc2)NC(=S)N1c1ccccc1`: the B-score entry was “inactive”.

Turning to `FC(F)(F)c1cccc(-c2nc(COc3ccc(Cl)cc3Cl)no2)c1`, the B-score was -7.64 (active).

On to `COc1ccccc1NC(=O)N1CCCC1C(=O)NCc1cccs1` (centres undefined), for which the B-score entry is “inactive”.

For the compound `COc1cccc(NC(=O)Cn2cnc3sc(C)c(S(=O)(=O)N4CCN(C)CC4)c3c2=O)c1`, the B-score entry was “inactive”.

On to `COc1ccccc1CCCNC(=O)C1CCC(=O)N(CCN2CCOCC2)C1` (centres undefined), for which the B-score result was “inactive”.

Regarding `CCS(=O)(=O)Nc1ccc(C2=NN(S(=O)(=O)c3ccc(F)cc3)C(c3ccco3)C2)cc1` (centres undefined), the B-score is -7.77 (active).

Turning to `CC(=O)NCC(=O)N1CCC(n2nccc2NC(=O)CCCc2ccccc2)CC1`, the B-score result is “inactive”.

Consider `C=CCn1c(SCC(=O)Nc2nc3ccccc3s2)nnc1-c1ccccc1O`, for which the B-score result is “inactive”.

Take `O=C(Cn1c(N2CCN(C/C=C/c3ccccc3)CC2)nc2ccccc21)c1ccccc1`: the B-score is -8 (active).

Regarding `CCOc1ccc2[nH]c(=O)c(CN(Cc3nnnn3CCc3ccccc3)CC3CCCO3)cc2c1` (centres undefined), the B-score result was “inactive”.

Turning to `CCN(CC)CCN(C(=O)c1ccc(S(=O)(=O)N2CCOCC2)cc1)c1nc2cc3c(cc2s1)OCCO3`, the B-score result was “inactive”.

Consider `CCCN(CCC)c1nc2c(C)cccn2c(=O)c1/C=C1/SC(=S)N(Cc2ccco2)C1=O`, for which the B-score entry is “inactive”.

As to `CCCCOc1ccc(C(C)(O)CCN2CCOCC2)cc1` (centres undefined), the B-score result is “inactive”.

`Cc1ccc(/C=C(\C#N)C(=O)Nc2cccc3ncccc23)o1`: the B-score entry was “inactive”.

As to `CC1CCN(c2ccc(S(=O)(=O)Nc3cc(C(=O)O)cc(C(=O)O)c3)cc2[N+](=O)[O-])CC1`, the B-score result is “inactive”.

Consider `CCOc1cc(/C=N/NC(=O)c2ccc(CSc3nncn3C)cc2)ccc1OCC(=O)N1CCOCC1`, for which the B-score result was “inactive”.

In the case of `CC1CN(/C=C/C(=O)C(F)(F)F)CC(C)O1` (centres undefined), the B-score entry was “inactive”.

In the case of `Cc1cc2oc3ccc(NCCC4CCCN4C)cc3c(=O)c2cc1C` (centres undefined), the B-score was -9.61 (active).

Take `CS(=O)(=O)Nc1ccc(C(=O)N2CCCC2)cc1`: the B-score result is “inactive”.

With `COc1ccc(/C(C)=N\NC(=O)c2ccc(-c3ccccc3)cc2)c(F)c1`, the B-score result is “inactive”.

Regarding `COc1cc(/C=C/C(=O)N2c3ccccc3Sc3ccc(C(F)(F)F)cc32)cc(OC)c1OC`, the B-score entry was “inactive”.

In the case of `CC(C)c1ccc2c(c1)c(SC(C)(C)C)c(CC(C)(C)C(=O)O)n2Cc1ccc(Cl)cc1`, the B-score is -7.99 (active).

With `Cn1c(=O)c2c(SCC(=O)NCC3CCCO3)nc(CC(C)(C)C)nc2n(C)c1=O` (centres undefined), the B-score result was “inactive”.

As to `Cc1cc(C)c2nc3nc(C)cc(C)c3c(N)c2c1`, the B-score is -7.22 (active).

As to `CC(NCc1nc2ccccc2n1C)C12CC3CC(CC(C3)C1)C2` (centres undefined), the B-score entry was “inactive”.

With `NS(=O)(=O)c1ccc(CCNS(=O)(=O)c2cccc3cccnc23)cc1`, the B-score result is “inactive”.

`Cc1cc(S(=O)(=O)Nc2ccc(C(=O)NCC(c3ccco3)N3CCCC3)cc2)ccc1F` (centres undefined): the B-score result is “inactive”.

Turning to `Cc1cnc(C(=O)OCc2c(C)cc(C(C)(C)C)cc2C)cn1`, the B-score result is “inactive”.

Regarding `COc1ccc2[nH]cc(/C=C(/C#N)S(=O)(=O)c3ccccc3)c2c1`, the B-score result is “inactive”.

For `CCCCn1c(N)c(N(CC)C(=O)c2ccccc2C(F)(F)F)c(=O)[nH]c1=O`, the B-score result is “inactive”.

Regarding `O=C(NCC1CCCO1)c1cc2c([nH]c3ccccc32)c(-c2ccc(F)cc2)n1` (centres undefined), the B-score is -11.5 (active).

With `Cc1cc(C)cc(NS(=O)(=O)c2ccc(Oc3ncc(C(F)(F)F)cc3Cl)cc2)c1`, the B-score is -8.23 (active).

As to `COc1cccc(C(=O)Nc2cccnc2)c1OC`, the B-score result was “inactive”.

Consider `COn1c(-c2ccc(Cl)cc2Cl)nc2ncccc21`, for which the B-score entry is “inactive”.

On to `O=C1NCC(=O)N(Cc2ccccc2)/C1=C/c1ccccc1`, for which the B-score result was “inactive”.

In the case of `CN(CC1CCCO1)S(=O)(=O)c1ccc(C(=O)Nc2ccc([N+](=O)[O-])cc2)cc1` (centres undefined), the B-score result was “inactive”.

Take `Cc1ccc(C)c(NC(=O)NNC(=O)c2ccc3ccccc3c2O)c1`: the B-score entry is “inactive”.

Turning to `O=C(NCc1ccncc1)C1CCN(C(=O)c2cccc(Cl)c2)CC1`, the B-score entry was “inactive”.

With `CC(=O)Nc1ccc(/C(C)=N/NC(=O)CN(c2ccccc2Br)S(C)(=O)=O)cc1`, the B-score entry is “inactive”.

Take `Cc1cccc(C)c1NC(=O)C1(C)c2cccc[n+]2CC(=O)N1Cc1cccs1` (centres undefined): the B-score result was “inactive”.

Take `CSc1ccc(/C=C2\NC(=O)NC2=O)cc1`: the B-score result was “inactive”.

As for `Cc1ccc(C)c(N2CCN(C(=O)CCCCCn3c(=S)[nH]c4ccc(N5CCOCC5)cc4c3=O)CC2)c1`, the B-score is -10.9 (active).

The record behind these values is PubChem BioAssay AID463111 (Johns Hopkins Ion Channel Center, 2010).
